# Results published in ChEMBL document CHEMBL1148169, “Bioactive and other sesquiterpenoids from Porella cordeana” (1993).
# Legend:
# [1] = system: Saccharomyces cerevisiae; experiment: DNA damaging activity against RS322YK rad52 DNA repair gene deficient Saccharomyces cerevisiae mutant assessed as drug level required to produce 12 mm zone of inhibition after 48 hrs; format: functional
# Outline: (§1)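 Agar well-diffusion test on Saccharomyces cerevisiae strains differing in DNA-repair genes. Sample is placed in a 100 μl well and the plate is incubated 48 h at 37°. The value is the concentration in μg/ml that gives a 12 mm diameter inhibition zone around the well.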
# [2] = system: Saccharomyces cerevisiae; experiment: DNA damaging activity against RS167N rad6 DNA repair gene deficient Saccharomyces cerevisiae mutant assessed as drug level required to produce 12 mm zone of inhibition after 48 hrs; format: functional; outline: as §1
# [3] = system: Saccharomyces cerevisiae; experiment: DNA damaging activity against DNA repair gene deficient Saccharomyces cerevisiae mutant assessed as drug level required to produce 12 mm zone of inhibition after 48 hrs
SMILES,IC12 [1] [µg/mL],IC12 [2] [µg/mL],IC12 [3] [µg/mL]
CC1(C)CCC[C@]2(C)C3=C(COC3=O)C(=O)C[C@@H]12,> 1000,> 1000,> 1000
CC1(C)CCC[C@@]2(C)C1=CC(=O)C1=C2C(=O)OC1,> 1000,> 1000,> 1000
C[C@@H]1CCCC2=CC(=O)[C@@H]3[C@@H](C3(C)C)[C@]21C [ARISTOLONE],390,> 1000,> 1000
CC1(C)CCC[C@]2(C)[C@H]3C(=O)OCC3=CC[C@@H]12 [DRIMENIN],200,> 1000,> 1000
C[C@@H]1[C@@H]2C[C@@]3(C)C(=O)c4ccoc4C[C@@]13C(=O)O2 [NORPINGUISANOLIDE],> 1000,> 1000,> 1000
